Measured values from ChEMBL document CHEMBL3272319, “Alkyl streptozotocin analogues with improved biological activities” (J Med Chem, 1976).
Converted amounts (≈) assume the structure as drawn.

Legend:
[1] = system: Rattus norvegicus; assay: Diabetogenic activity in Wistar rat assessed as increase in blood sugar level at 65 mg/kg, iv administered as single dose by glucose oxidase method; format: ADME, organism-based; design: dose 65 mg/kg, route intravenous; settings: in vivo
Procedure, shortened: (§1)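 Male Wistar rats, about 200 g, five per group, fasted 16 h. Single iv dose into the femoral vein in physiological saline, equimolar across compounds. Caudal-vein blood sampled at set times over 24 h. Sugar measured by glucose oxidase.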

[2] = system: Salmonella typhi; assay: Antibacterial activity against Salmonella typhi IFM 3020 assessed as growth inhibition after 18 hrs by broth dilution method; format: functional, Salmonella enterica subsp. enterica serovar Typhi; settings: Salmonella enterica, IFM 3020, 18 h
Procedure, shortened: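 Twofold serial dilutions in heart infusion broth; inoculum from 24 h heart infusion broth culture diluted 100-fold in physiological saline; tubes incubated 30 °C for 18 h; MIC (µg/ml) = lowest level giving complete growth inhibition.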

[3] = system: Staphylococcus aureus; assay: Antibacterial activity against Staphylococcus aureus FDA 209P JC-1 assessed as growth inhibition after 18 hrs by broth dilution method; format: functional; settings: FDA 209P JC-1, 18 h
Procedure, shortened: (§2)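 Twofold serial dilutions in heart infusion broth. Inoculum was a 24-h heart infusion broth culture diluted 100-fold in physiological saline. Tubes incubated 30 °C for 18 h; the table footnote gives 32 °C for 24 h. MIC in µg/ml is the lowest level giving complete growth inhibition.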

[4] = system: Proteus vulgaris; assay: Antibacterial activity against Proteus vulgaris AHU 1469 assessed as growth inhibition after 18 hrs by broth dilution method; format: functional; settings: AHU 1469, 18 h; procedure, shortened: as §2
[5] = system: Mus musculus; assay: Toxicity in ip dosed BDF1 mouse allografted with mouse L1210 cells assessed as optimal dose required for mortality administered qd for 5 days; format: organism-based; settings: in vivo, 120 h
[6] = system: L1210; assay: Antitumor activity against mouse L1210 cells allografted in BDF1 mouse assessed as increase in host lifespan at 200 mg/kg, ip qd for 5 days relative to control; format: functional; settings: 120 h, route intraperitoneal
Procedure, shortened: (§3)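 L1210 (1 × 10^5 cells) implanted into BDF1 mice, six per group; compound in saline ip once daily days 1-5; effect read as % increase in life span, ILS = [(treated life span/control life span) − 1] × 100.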

[7] = Therapeutic index, ratio of LD10 for JCL-ICR mouse to ED90 for mouse S180A cells allografted in ICR mouse; settings: read-out: TI
[8] = system: L1210; assay: Antitumor activity against mouse L1210 cells allografted in ip dosed BDF1 mouse assessed as 30% increase in host lifespan administered for qd for 5 days; format: functional
[9] = system: Shigella sonnei; assay: Antibacterial activity against Shigella sonnei assessed as growth inhibition after 18 hrs by broth dilution method; format: functional; procedure, shortened: as §2
[10] = Antitumor activity against mouse S180A allografted in ICR mouse assessed as tumor growth at 50 mg/kg, ip qd for 5 days measured on day 7 relative to control; format: functional; settings: route intraperitoneal
Procedure, shortened: (§4)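 Ascites Sarcoma 180 (1 × 10^7 cells) implanted into ICR mice, six animals per group. Five daily ip injections in saline (days 1–5). Sacrificed day 7. T/C % computed from total packed cell volume (ascites volume × PCV) vs controls. Grades: 100-66 = -, 65-41 = +, 40-11 = ++, 10-0 = +++.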

[11] = system: Klebsiella pneumoniae; assay: Antibacterial activity against Klebsiella pneumoniae ATCC 10031 assessed as growth inhibition after 18 hrs by broth dilution method; format: functional; settings: ATCC 10031, 18 h; procedure, shortened: as §2
[12] = (§5) Acute toxicity in ip dosed JCL-ICR mouse assessed as animal death; format: organism-based; settings: JCL-ICR, in vivo
Procedure, shortened: (§6)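 Groups of ten female JCL-ICR mice given single ip dose in physiological saline; deaths followed over 7 days; LD50 (and LD10) derived by Litchfield–Wilcoxon method.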

[13] = system: Mus musculus; assay: as §5; format: organism-based; settings: in vivo; procedure, shortened: as §6
[14] = system: Pseudomonas fluorescens; assay: Antibacterial activity against Pseudomonas fluorescens NIHJ B-254 assessed as growth inhibition after 18 hrs by broth dilution method; format: functional; settings: NIHJ B-254, 18 h; procedure, shortened: as §2
[15] = system: L1210; assay: Antitumor activity against mouse L1210 cells allografted in BDF1 mouse assessed as increase in host lifespan at 100 mg/kg, ip qd for 5 days relative to control; format: functional; settings: 120 h, route intraperitoneal; procedure, shortened: as §3
[16] = system: Mus musculus; assay: Toxicity in ICR mouse allografted with mouse S180A assessed as mortality at 50 mg/kg, ip qd for 5 days; format: organism-based; design: dose 50 mg/kg, route intraperitoneal; settings: in vivo, 120 h
Procedure, shortened: (§7)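 Ascites Sarcoma 180 (1 × 10^7 cells) implanted into ICR mice, six per group; compound in saline ip once daily days 1-5; sacrifice on day 7; total packed cell volume (ascites volume × PCV) compared with controls as T/C %; mortality recorded.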

[17] = system: Rattus norvegicus; assay: Diabetogenic activity in Wistar rat assessed as increase in blood sugar level at 20 mg/kg, ip qd for 1 month measured 24 hrs last drug dosage by glucose oxidase method; format: ADME, organism-based; design: dose 20 mg/kg, route intraperitoneal; settings: in vivo
Procedure, shortened: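 Male Wistar rats, about 150 g, five per group. Drug in physiological saline given ip qd on days 1–30. Blood drawn 24 h after the last dose. Sugar measured by glucose oxidase.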

[18] = system: Micrococcus luteus; assay: Antibacterial activity against Sarcina lutea ATCC 9341 assessed as growth inhibition after 18 hrs by broth dilution method; format: functional; settings: ATCC 9341, 18 h; procedure, shortened: as §2
[19] = Antitumor activity against mouse S180A allografted in ICR mouse assessed as tumor growth at 25 mg/kg, ip qd for 5 days measured on day 7 relative to control; format: functional; settings: route intraperitoneal; procedure, shortened: as §4
[20] = Acute toxicity in iv dosed mouse; format: organism-based; settings: in vivo
[21] = system: Mus musculus; assay: Toxicity in BDF1 mouse allografted with mouse L1210 cells assessed as mortality at 50 mg/kg, ip qd for 5 days; format: organism-based; design: dose 50 mg/kg, route intraperitoneal; settings: in vivo, 120 h; procedure, shortened: as §3
[22] = system: Bacillus subtilis; assay: Antibacterial activity against Bacillus subtilis ATCC 6633 assessed as growth inhibition after 18 hrs by broth dilution method; format: functional; settings: ATCC 6633, 18 h; procedure, shortened: as §2
[23] = system: L1210; assay: Antitumor activity against mouse L1210 cells allografted in BDF1 mouse assessed as increase in host lifespan at 50 mg/kg, ip qd for 5 days relative to control; format: functional; settings: 120 h, route intraperitoneal; procedure, shortened: as §3
[24] = system: Mus musculus; assay: Toxicity in BDF1 mouse allografted with mouse L1210 cells assessed as mortality at 200 mg/kg, ip qd for 5 days; format: organism-based; design: dose 200 mg/kg, route intraperitoneal; settings: in vivo, 120 h; procedure, shortened: as §3
[25] = system: Mus musculus; assay: Toxicity in BDF1 mouse allografted with mouse L1210 cells assessed as mortality at 100 mg/kg, ip qd for 5 days; format: organism-based; design: dose 100 mg/kg, route intraperitoneal; settings: in vivo, 120 h; procedure, shortened: as §3
[26] = Antitumor activity against mouse S180A cells allografted in ip dosed ICR mouse administered qd for 5 days; format: functional; settings: 120 h; procedure, shortened: as §4
[27] = system: Escherichia coli; assay: Antibacterial activity against Escherichia coli NIHJ JC-2 assessed as growth inhibition after 18 hrs by broth dilution method; format: functional; settings: NIHJ JC-2, 18 h; procedure, shortened: as §2
[28] = system: Mus musculus; assay: Toxicity in ICR mouse allografted with mouse S180A assessed as mortality at 25 mg/kg, ip qd for 5 days; format: organism-based; design: dose 25 mg/kg, route intraperitoneal; settings: in vivo, 120 h; procedure, shortened: as §7
[29] = Acute toxicity in iv dosed dog; format: organism-based, Canis lupus familiaris; settings: in vivo
[30] = system: Mus musculus; assay: Ratio of compound LD10 to streptozotocin LD10 for JCL-ICR mouse; format: ADME, organism-based; settings: in vivo
[31] = system: Enterococcus faecalis; assay: Antibacterial activity against Streptococcus faecalis ATCC 10541 assessed as growth inhibition after 18 hrs by broth dilution method; format: functional; settings: ATCC 10541, 18 h; procedure, shortened: as §2
[32] = system: Mus musculus; assay: Toxicity in BDF1 mouse allografted with mouse L1210 cells assessed as mortality at 125 mg/kg, ip qd for 5 days; format: organism-based; design: dose 125 mg/kg, route intraperitoneal; settings: in vivo, 120 h; procedure, shortened: as §3
[33] = system: L1210; assay: Antitumor activity against mouse L1210 cells allografted in BDF1 mouse assessed as increase in host lifespan at 125 mg/kg, ip qd for 5 days relative to control; format: functional; settings: 120 h, route intraperitoneal; procedure, shortened: as §3
[34] = Ratio of compound LD50 to streptozotocin LD50 for JCL-ICR mouse; format: ADME, organism-based; settings: in vivo
[35] = system: Rattus norvegicus; assay: Diabetogenic activity in iv dosed Wistar rat assessed as increase in blood sugar level administered as single dose by glucose oxidase method; format: ADME, organism-based; settings: in vivo; procedure, shortened: as §1

| SMILES | MIC [2] [µg/mL] | MIC [3] [µg/mL] | MIC [4] [µg/mL] | MIC [9] [µg/mL] | T/C [10] [%] | MIC [11] [µg/mL] | LD50 [12] [mg/kg] | LD10 [13] [mg/kg] | MIC [14] [µg/mL] | Activity [16] | MIC [18] [µg/mL] | MIC [22] [µg/mL] | MIC [27] [µg/mL] | also measured |
| --- | --- | --- | --- | --- | --- | --- | --- | --- | --- | --- | --- | --- | --- | --- |
| CN(N=O)C(=O)N[C@@H](C=O)[C@@H](O)[C@H](O)[C@H](O)CO [STREPTOZOCIN] | > 200 | 1.6 (≈ 6.03 µM) | 0.4 (≈ 1.51 µM) | > 200 | 26 | > 200 | 360 | 235 | 6.3 (≈ 23.8 µM) | Non-toxic | > 200 | 12.5 (≈ 47.1 µM) | 12.5 (≈ 47.1 µM) | Activity [1]: Toxic; Activity [5]: 100 mg/kg/day; ILS at 200 mg/kg [6]: 0%; selectivity ratio [7]: 2.6; Activity [8]: 23 mg/kg/day; ILS at 100 mg/kg [15]: 76%; Activity [17]: Toxic; T/C [19]: 40%; LD50 [20]: 275 mg/kg; Activity [21]: Non-toxic; ILS at 50 mg/kg [23]: 44%; Activity [24]: Non-toxic; Activity [25]: Non-toxic; ED90 [26]: 90 mg/kg/day; Activity [28]: Non-toxic; LD50 [29]: 50 mg/kg |
| CCO[C@H]1O[C@H](CO)[C@@H](O)[C@H](O)[C@H]1NC(=O)N(C)N=O | > 1000 | > 1000 | > 1000 | > 1000 | 38 | > 1000 | 2050 | 2000 | > 1000 | Non-toxic | > 1000 | > 1000 | > 1000 | Ratio [30]: 2; MIC [31]: > 1000 µg/mL; Activity [32]: Non-toxic; ILS at 125 mg/kg [33]: 64%; selectivity ratio [34]: 2; Activity [35]: Non-toxic |
